How the values were obtained:
H3K27me3 [1] = test: H3K27me3 HCA assay, MDA-MB-231 cells, 384-well format; type: cell-based; details: MDA-MB-231, 3 days
Procedure, shortened: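 MDA-MB-231 cells were plated in 384-well plates 24 h before compound, diluted in medium from a 10 mM DMSO stock (final DMSO ≤0.6%). Treatment was 3 µM over a time course or a concentration series for 3 days, at 37 °C, 5% CO2. H3K27me3 immunofluorescence used PFA fixation and Triton permeabilization, primary antibody 16 h at 4 °C, plus Hoechst. Confocal imaging averaged about 1500–2000 nuclei; triplicates, % of DMSO control.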

MDA-MB-231 cells = test: Number of analyzed nuclei; type: cell-based; details: MDA-MB-231, 3 days, maximal effect, concentration not given
Procedure, shortened: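 Proliferation was read from the same 3-day high-content assay in 384-well plates at 37 °C, 5% CO2. Nuclei were counted in the Hoechst (4 µg/mL) DNA channel. Segmentation used a gray-level threshold and minimum/maximum nuclear diameter set on DMSO-treated controls, which excluded debris. Total nuclei per well served as cell number and were expressed as % of DMSO control, in triplicate.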

H3K27me3 [2] = details: mutant EZH2-bearing lymphoma cells; cited from earlier work

Row | SMILES | global H3K27me3 level at maximum reduction, % of DMSO control (H3K27me3 [1]) | cell number, % of DMSO control (MDA-MB-231 cells) | time at which loss of H3K27me3 was apparent (H3K27me3 [2]) | time required for full effects on H3K27me3 (H3K27me3 [2])
1 | Nc1nccc2c1ncn2C1C=C(CO)C(O)C1O (stereo not shown) [DZNep, 3-deazaneplanocin A] | 65% | 45% | – | –
2 | Cc1cc(C)c(CNC(=O)c2cc(-c3ccc(CN4CCOCC4)cc3)cc3c2cnn3C2CCCC2)c(=O)[nH]1 [EPZ005687] | – | – | 24 h | up to 5 days

From paper PMC4361481 (Journal of Biomolecular Screening, 2015)
